# Bioassay records: PubChem, several laboratories
# The list is not random: actives were taken first. Their share in the collection is about 8.2%.
# RORa activator = RORA (human) activation. activation, % at 10 µM. P35398. CHO-K1 Gal4-RORA LBD luciferase reporter, luminescence; percent increase over mock-subtracted basal signal. 65,000 compounds, 1.5% hits;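 active means activation above the mean of all tested compounds plus 3 SD, cut at about 49% in these data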;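 further: 0% = DMSO-treated RORA cells and 100% = added signal equal to DMSO minus mock-transfected cells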
# M1 ag = M1 muscarinic receptor agonism; CHO-M1 cells, Fluo-4 calcium fluorescence, agonist mode; stronger effect = higher value; B-score at 10 µM; 64,000 compounds, 3% hits; AID 626;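 active means fluorescence rise, raw or as B-score row- and column-corrected plate score, outside the 99.7% band of its plate's samples, either direction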
# D1 mod = allosteric modulators of human D1 dopamine receptor. HEK293 D1, CRE-luciferase, dopamine EC30 potentiation; actives deviate in either direction. B-score at 10 µM. 58,000 compounds, 5.9% hits;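 active means luminescence count or its row- and column-corrected plate score outside the 99.7% band of the plate's sample wells, on either side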
# Target sequence (P21728 whole entry, looked up): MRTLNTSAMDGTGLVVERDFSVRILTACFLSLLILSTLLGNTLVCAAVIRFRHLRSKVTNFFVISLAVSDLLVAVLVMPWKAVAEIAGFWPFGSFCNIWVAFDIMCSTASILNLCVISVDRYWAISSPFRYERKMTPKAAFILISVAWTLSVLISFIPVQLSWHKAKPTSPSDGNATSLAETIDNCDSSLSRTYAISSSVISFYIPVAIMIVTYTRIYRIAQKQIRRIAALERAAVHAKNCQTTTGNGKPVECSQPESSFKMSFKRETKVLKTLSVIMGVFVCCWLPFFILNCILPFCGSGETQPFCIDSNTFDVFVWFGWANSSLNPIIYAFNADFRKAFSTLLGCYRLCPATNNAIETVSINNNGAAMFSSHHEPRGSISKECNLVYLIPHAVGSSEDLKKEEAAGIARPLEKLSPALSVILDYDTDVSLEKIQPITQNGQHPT
# M1 antagonist = antagonists of rat M1 muscarinic receptor; 64,000 compounds, 3.4% hits; P08482; B-score at 10 µM; CHO-M1 cells, Fluo-4 calcium, ACh EC80 antagonist mode; stronger effect = lower value;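 active means calcium fluorescence response, raw or row-and-column corrected B-score, differing from the plate sample mean either way at a set confidence level, mostly lower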
# SF-1 act = activators of human nuclear receptor SF-1 | Q13285 | CHO-K1 Gal4-SF-1 LBD luciferase reporter; % increase over DMSO SF-1-specific signal | activation, % at 10 µM | 65,000 compounds, 1.9% hits | AID 522;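 active means activation above the mean activation of all tested compounds plus 3 SD, cut at about 50% in these data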
#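 Test system: transient Gal4-SF-1 LBD reporter, CHO-K1; Amount: 4,000 CHO-K1 cells per well; Doses: 10 µM only; Timing: compound exposure 20 h at 37 °C; Signal: luciferase light emission; Read-out basis: percent activation relative to DMSO median and mock-transfected background; Control set: DMSO negative control and −SF1 background wells; Replicates: one test per compound.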
# HePTP inh = blocks human HePTP tyrosine phosphatase | inhibition, % at 20 µM | 110,000 compounds, 0.64% hits | recombinant HePTP phosphatase activity, OD absorbance | P35236; in the data active means inhibition above about 50%; inconclusive means no clear call, values can overlap the other calls;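 further: plate controls were vehicle for no effect and reference inhibitor for full effect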
# M1 ag confirm = rat M1 muscarinic agonism, confirmation | shares compounds with M1 ag | CHO-M1 cells, Fluo-4 calcium fluorescence, agonist mode; actives lie on both sides | fluorescence change (max-min) at 10 µM | 1,700 compounds, 19% hits | AID 1488;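 active means fluorescence change differs from the solvent-only DMSO control mean at a set confidence level in both duplicate runs; inconclusive means differs from solvent-only control mean in just one of two runs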;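 further: an EC20 dose of acetylcholine follows compound addition during the same imaging run; raw fluorescence intensity difference in instrument units with no normalization to controls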
# M4 agonist ctr = rat M4 muscarinic agonism, M1 counter-screen; shares compounds with M1 ag; CHO M4/Gqi5 cells, Fluo-4 calcium fluorescence, agonist mode; actives lie on both sides; fluorescence change (max-min) at 10 µM; 1,700 compounds, 9% hits; AID 1741;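 active means fluorescence change differing from the plate's solvent-only control wells at 99.7% confidence in both duplicates, whether higher or lower; inconclusive means differs from solvent controls in only one of two duplicates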
# M1 antag confirm = confirmation of rat M1 muscarinic receptor antagonists; shares compounds with M1 antagonist; CHO-M1 cells, Fluo-4 calcium, ACh EC80 antagonism; stronger effect = lower value; calcium response (max-min fluorescence) at 10 µM; 1,700 compounds, 43% hits; AID 677;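 active means calcium response below the same-plate mean of wells given acetylcholine alone at its 80%-effect dose, minus 3 SD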;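 further: raw fluorescence intensity difference in arbitrary instrument units and not normalized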
# mGluR4 antag = selectivity test for M1 antagonists: human mGluR4 receptor; shares compounds with M1 antagonist; CHO-mGluR4 calcium flux, Fluo-4 fluorescence, glutamate EC80; stronger effect = lower value; fluorescence response (max-min) at 10 µM; 1,700 compounds, 0.9% hits; AID 678;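 active means fluorescence response below the plate's average for near-maximal glutamate wells, less 3 SD of those wells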;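 further: raw unnormalized fluorescence span taken in the window right after glutamate addition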
# D1 mod confirm = confirmation of human D1 dopamine receptor allosteric modulators; shares compounds with D1 mod; HEK293 D1 CRE-luciferase, dopamine EC30 potentiation; stronger effect = higher value; luminescence at 10 µM; 2,200 compounds, 88% hits; AID 642;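 active means luminescence in either of two replicates above the same-plate mean plus 3 SD of the low-dose dopamine control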
# D1 no dopamine = D1 (human) signaling in absence of dopamine; shares compounds with D1 mod; HEK293 D1 CRE-luciferase, luminescence, no dopamine; stronger effect = higher value; luminescence at 10 µM; 1,900 compounds, 0.8% hits; in the data active means luminescence above about 3900
# Isoprot counter = isoproterenol response counter-screen activity for D1 modulators; shares compounds with D1 mod; HEK293 D1 CRE-luciferase, isoproterenol EC30 counter-screen; calls only at 10 µM; 2,200 compounds, 63% hits; AID 647;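 active means luminescence in either replicate above plate mean of wells with a partly effective reference agonist dose plus 3 SD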;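 further: isoproterenol raises cAMP through native beta-adrenoceptor Gs so signal bypasses D1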
# An asterisk follows results filed as active; i = inactive; ? = inconclusive; / = no result given; + = active, no number.
SMILES,RORa activator,M1 ag,D1 mod,M1 antagonist,SF-1 act,HePTP inh,M1 ag confirm,M4 agonist ctr,D1 mod confirm,D1 no dopamine,Isoprot counter,others
CCCCNC(=O)c1ccc2nc(-c3ccco3)c(-c3ccco3)nc2c1,-16.1,10.4*,3.85*,-0.575,18.8,7.4,9.42,?,8120*,1444,i,
CCOC(=O)N1CCC(NC(=O)c2cccc3c2C(=O)N(c2ccc(OC)cc2)C3)CC1,8.7,2.55*,5.2*,0.11,11.8,46.6,?,-81.6,10556*,1464,+,
Cc1oc2cc(Br)c(OS(C)(=O)=O)cc2c1C(=O)OC(C)C,/,/,/,/,/,-4.3,/,/,/,/,/,
CCOC(=O)c1cc2c(=O)n3ccccc3nc2n(C(C)C)c1=NC(=O)c1ccncc1,10.6,2.49*,5.65*,0.0932,19.3,2.4,?,-41.1,16620*,1616,+,
CC(C)(C)n1ncc2c(=O)n(CC(=O)N3CCCc4ccccc43)cnc21,-10.5,0.384,/,1.22,-13.5,6.8,/,/,/,/,/,
Cc1c(C(=O)N2CCCCC2)sc(NC(=O)C(C)C)c1C#N,8.0,0.132,1.11,-0.174,19.8,4.4,/,/,/,/,/,
O=C(Nc1nc2n(n1)C(c1ccccc1)C=C(c1ccccc1)N2)c1ccco1 (stereo not drawn),-12.5,19.1*,2.86*,-0.314,-11.3,4.9,43.9,26.3,11140*,1520,+,
CS(=O)(=O)N1CCN(c2nnc(-c3ccccc3)c3ccccc23)CC1,-25.2,1.04,0.304,-0.55,-20.5,-2.8,/,/,/,/,/,
Cc1nc(NCc2ccco2)[nH]c(=O)c1CCC(C)C,21.4,0.95,0.384,-2.43*,-8.1,3.4,/,/,/,/,/,M1 antag confirm=619;mGluR4 antag=289
CCOC(=O)C1CCCN(C(=O)c2cc(Nc3ccc(OC)c(OC)c3)nc3ccccc23)C1 (stereo not drawn),28.2,8.29*,4.03*,-0.821,26.5,-3.3,-19,?,12712*,1464,+,
COCCNC(=O)c1cc(-c2ccc(Cl)c(Cl)c2)on1,6.0,-0.533,0.592,1.06,2.6,4.3,/,/,/,/,/,
COc1ccc(N)cc1C#N,-0.1,0.847,0.505,0.121,7.3,1.4,/,/,/,/,/,
CCN1CCN(C(c2cccs2)C(C)NC(=O)CC(C)C)CC1 (stereo not drawn),-6.5,-2.72*,4.67*,1.15,3.5,1.0,?,-87.3,3812,1520,i,
NC(=O)CSc1nc2scc(-c3ccco3)c2c(=O)n1-c1ccccc1,-15.9,4.31*,3.44*,-1.45,2.7,2.5,?,-55.4,10400*,/,i,
CCOc1nc(NCCc2ccc(OC)c(OC)c2)nc(NC(C)(C)CO)n1,-1.2,2.13*,3.24*,-1.25,1.8,-3.7,?,-66,9808*,1608,i,
O=C(OCCN1C(=O)c2ccccc2C1=O)c1cc(S(=O)(=O)N2CCOCC2)ccc1Cl,-3.9,3.65*,3.39*,0.257,-20.4,-14.0,-15.3,-25.4,9076*,1544,+,
N#C/C(=C\c1cccs1)c1nc(-c2ccc(Br)cc2)cs1,/,/,/,/,/,0.3,/,/,/,/,/,
CC(=O)Nc1nc2n(n1)C(c1ccccc1)C=C(c1ccccc1)N2 (stereo not drawn),-16.6,19.6*,3.42*,0.265,12.7,-7.3,132*,97,6792*,1432,i,
CCOc1ccc(-c2noc(COC)n2)cc1OC,6.3,3.2*,3.39*,0.201,0.8,9.3,-3.5,-33.6,8824*,1732,i,
Fc1ccc(CNc2ncnc3c2cnn3-c2ccccc2)cc1,8.1,0.4,0.723,0.42,41.6,/,/,/,/,/,/,
COCCn1c(SCC(=O)Nc2ncc(C)s2)nc2sc3c(c2c1=O)CCC3,-2.2,1.11,0.538,0.0938,18.8,6.5,/,/,/,/,/,
CCOC(=O)C1CCCN(C(=O)c2cc(Cl)ccc2Cl)C1 (stereo not drawn),7.6,5.49*,4.2*,1.64,1.2,8.8,11.2,-75.7*,5420*,664,i,
CC(C)CNC(=O)c1cccc(NC(=O)/C=C/c2ccccc2)c1,/,/,/,/,/,3.5,/,/,/,/,/,
COc1ccc(NC(=O)N2CCC(c3nc(-c4cccs4)no3)CC2)cc1,13.3,-0.43,-0.934,-0.822,3.1,2.6,/,/,/,/,/,
c1ccc(-c2nc(NC3CCCCC3)cc(-n3cccn3)n2)cc1,/,/,/,/,/,0.0,/,/,/,/,/,
CN1/C(=C\C(=O)Nc2ccccc2Br)c2ccccc2CC1(C)C,/,/,/,/,/,-8.6,/,/,/,/,/,
COc1ccc(C(=O)CSc2nc(SC)ns2)cc1OC,-1.0,-2.84*,8.38*,-0.727,5.1,3.5,-17.4,-25,17700*,1872,+,
Cc1cc2n(n1)C(c1ccccc1Cl)Nc1ccccc1-2 (stereo not drawn),-23.1,2.51*,14.1*,-0.0423,-6.0,3.1,-15.8,-28.2,16788*,1488,+,
Cc1cc(N2CCOCC2)nc2ccc(NC(=O)CCC(=O)N3CCCCC3)cc12,-14.5,-0.00119,-0.16,-2.59*,20.4,-10.0,/,/,/,/,/,M1 antag confirm=524;mGluR4 antag=170
C=CCn1c(COc2ccc(Cl)cc2)nnc1SCC(=O)N1CC(=O)Nc2ccccc21,-15.3,0.195,-0.896,-0.927*,7.7,13.4,/,/,/,/,/,M1 antag confirm=537;mGluR4 antag=237
